CDK5 p35 inh – inhibitors of human CDK5/p35 kinase, primary screen, biochemical, single concentration; AID 488839, 2010; 330,000 tested, 0.01% active; inhibition, % at 10 µM; Recombinant CDK5/p35, ADP-Glo luminescence, 60 min;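 active means highest replicate inhibition of at least 50% and at least 75% of replicates reaching 50%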;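 further: plate controls were DMSO neutral control for no effect and GW8510 at 10 µM for full effect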
GSIS activator – GLuc luminescence reporter in INS-1E cells, primary screen for activators of glucose-dependent secretion of insulin. activation, % at 16.6 µM. 370,000 tested, 0.61% active. INS-1E GLuc reporter insulin secretion, 2-3 h;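 active means lowest replicate activation of at least 40%, so every replicate reaches that level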;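 further: 0% = median of neutral control wells and 100% = median of IBMX positive control wells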
STK33 kinase inh – inhibitors of purified STK33 kinase, primary screen, biochemical, ADP-Glo luminescence, homogeneous, cell-free | 320,000 tested, 0.073% active | MBP phosphorylation | Serine/threonine-protein kinase 33 (Homo sapiens), Q9BYT3 | AID 2661, 2010 | inhibition, % at 10 µM;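 active means inhibition at or above 25%, using the most active replicate where run in duplicate; inactive means inhibition below 25%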
Target sequence (Q9BYT3 whole entry, looked up): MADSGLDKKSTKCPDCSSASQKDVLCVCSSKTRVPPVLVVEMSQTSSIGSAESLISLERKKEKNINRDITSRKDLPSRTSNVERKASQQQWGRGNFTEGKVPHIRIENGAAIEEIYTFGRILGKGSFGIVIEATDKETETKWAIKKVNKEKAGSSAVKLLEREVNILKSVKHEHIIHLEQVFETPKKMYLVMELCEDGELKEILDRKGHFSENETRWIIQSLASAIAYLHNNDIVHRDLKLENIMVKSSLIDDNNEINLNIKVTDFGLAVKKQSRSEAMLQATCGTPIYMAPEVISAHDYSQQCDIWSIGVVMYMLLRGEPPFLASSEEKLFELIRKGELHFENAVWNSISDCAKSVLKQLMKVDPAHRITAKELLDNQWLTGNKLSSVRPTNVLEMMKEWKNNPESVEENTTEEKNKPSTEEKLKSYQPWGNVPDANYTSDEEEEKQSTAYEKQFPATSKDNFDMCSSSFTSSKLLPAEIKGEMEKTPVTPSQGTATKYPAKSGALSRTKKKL
Env fusion inh – inhibitors of HIV-1 Env-driven cell-cell fusion, primary screen, HeLa-JRFL effector, CEM21 target cells, luciferase. 360,000 tested, 1.1% active. AID 651610, 2012. inhibition, % at 12.3 µM;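 active means mean replicate inhibition score of at least 50 and every replicate individually at or above 50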;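 further: 0% = plate neutral controls and 100% = maraviroc near 300 nM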
GSK3A inh – blockers of GSK3A enzyme activity – biochemical, luminescence, cell-free homogeneous, HTS, primary screen. GSK-3 alpha kinase, ADP-Glo luminescence, 60 min. inhibition, % at 10 µM. 320,000 tested, 0.1% active. AID 2650, 2010;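 active means more than half of replicates show inhibition above 20%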;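 further: GST-tagged GSK-3 alpha with peptide substrate and 25 µM ATP; 0% = DMSO neutral wells and 100% = GW8510 positive control wells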
GSK3B inh – human GSK3beta kinase inhibitors, primary screen, biochemical, cell-free homogeneous, HTS. Glycogen synthase kinase-3 beta (Homo sapiens), P49841. GST-GSK3beta kinase, ADP-Glo luminescence, 60 min; stronger effect = lower value. activity score (negative = inhibition), % at 10 µM. 300,000 tested, 0.038% active;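 active means more than half of replicate wells score below -50%, meaning over 50% inhibition versus plate controls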;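 further: 0% = median DMSO wells and -100% = median GW8510 positive control wells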
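test system = GST-tagged human GSK3beta kinase, cell-free | reagent = 25 µM ATP with peptide substrate | dosing = one dose of 10 µM per compound | schedule = 60 min reaction, RT | detection = luminescent ADP-Glo measurement of ADP formed | control set = DMSO neutral wells and GW8510 at 20 µM as positive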
Numbers without * were called inactive; ! = not confirmed by another sample; [ ] = dose if it differs, or a comment. In the library only some 1.4% were active in any assay of this set; here they are far more common.

For O=C(Nc1ccc(OC(F)F)c(Cl)c1)Nc1ccc2c(c1)OCO2 the results were CDK5 p35 inh 2.2, STK33 kinase inh 0.1, Env fusion inh 9.7, GSK3A inh 1.3 and GSK3B inh -0.4.
`O=C(c1ccc2c(c1)OCO2)N1CCc2ccccc2C1` gave CDK5 p35 inh -0.2, GSIS activator 81.2*, STK33 kinase inh -0.5, Env fusion inh -40.4, GSK3A inh 0.4 and GSK3B inh -3.6.
COc1ccc2c3c([nH]c2c1)[C@H](CO)N(Cc1ccc2c(c1)OCO2)CC31CN(C(=O)Nc2c(C)noc2C)C1 was read as GSIS activator 9.9 and Env fusion inh -30.7[16.7 µM].
Screening COc1cccc(S(=O)(=O)Nc2ccc3c(c2)OC[C@@H](C)N(C(=O)Cc2cccnc2)C[C@@H](C)[C@@H](OC)CN(C)C3=O)c1 returned GSIS activator -5.8 and Env fusion inh 15.6[16.7 µM].
For O=C(c1cnccn1)N1CC[C@@H]2[C@H](CO)Nc3ccc(-c4ccccc4)cc3[C@@H]21 the results were GSIS activator -12.1.
CCCCC(=O)N(C)c1c(CC)nc2c(OCc3ccc(C(F)(F)F)cc3)cccn12 was read as GSIS activator 52.8* and Env fusion inh -12.7.
For CCN(CC)c1ccc(/C=N/NC(=O)c2nnn(-c3nonc3N)c2C(C)C)c(O)c1 the results were CDK5 p35 inh 0.3, GSIS activator 3.4, STK33 kinase inh 5.6, Env fusion inh 62.4*, GSK3A inh 6.5 and GSK3B inh 3.0.
Screening COCc1cn(CC[C@H]2CC[C@@H](NC(=O)Nc3ccc(Cl)cc3)[C@H](CO)O2)nn1 returned GSIS activator 9.6 and Env fusion inh -8.9[16.7 µM].
Cc1nn(-c2ccc(Cl)cc2)c(Cl)c1/C=C(\C#N)C(N)=O was read as CDK5 p35 inh 1.6, GSIS activator 13.1 and GSK3B inh -0.7.
COc1ccc2c3c(n(C)c2c1)[C@@H](CO)N(C(=O)C1CC1)CC31CN(C(=O)Nc2cccc(F)c2)C1 was read as GSIS activator -17.9.
O=C(c1cccc(F)c1)N1CCCc2ccccc21 was read as CDK5 p35 inh -3.2, GSIS activator 84.1*, STK33 kinase inh -1.1, Env fusion inh 0.2, GSK3A inh -0.3 and GSK3B inh -0.9.
`N#CCCN(Cc1ccccc1)C(=O)c1cccs1` gave CDK5 p35 inh 1.0, GSIS activator 40.0*, STK33 kinase inh -0.3, Env fusion inh -3.9, GSK3A inh -1.1 and GSK3B inh -0.4.
`CN(Cc1ccccc1)S(=O)(=O)c1ccc(S(=O)(=O)N(Cc2ccc(F)cc2)C2CCCC2)cc1` gave CDK5 p35 inh -1.9, GSIS activator -26.4, STK33 kinase inh -0.7, Env fusion inh 57.9*, GSK3A inh 0.1 and GSK3B inh 1.6.
For COc1ccccc1S(=O)(=O)Nc1ccc2c(c1)C(=O)N(C)C[C@H](OC)[C@@H](C)CN[C@@H](C)CO2 the results were GSIS activator 12.8 and Env fusion inh -1.5[16.7 µM].
Screening O=C(Nc1cccnc1)c1ccc(Cl)c(S(=O)(=O)N2CCCCCC2)c1 returned CDK5 p35 inh 2.6, GSIS activator -6.2, STK33 kinase inh -0.4, Env fusion inh 15.6, GSK3A inh -0.9 and GSK3B inh -3.1.
CCS(=O)(=O)N1CCC2(CC1)CN(S(=O)(=O)c1cccc(OC)c1)[C@H](CO)c1[nH]c3cc(OC)ccc3c12 was read as GSIS activator -0.4.
For CC(SCc1ccccc1)C(=O)N/N=C/c1cc2c(cc1Br)OCO2 (configuration not stated) the results were CDK5 p35 inh -1.2, STK33 kinase inh -0.6, Env fusion inh 88.4*, GSK3A inh -0.4 and GSK3B inh 1.4.
`COC(=O)N(C)C[C@@H]1OCc2ccccc2-c2c(n(C)c3ccccc23)C(=O)N([C@H](C)CO)C[C@@H]1C` gave GSIS activator -6.8 and Env fusion inh 66.3*!.
CC1CCC(NC(=O)CCn2ccc3cc(S(=O)(=O)N4CCCC4)ccc32)CC1 (configuration not stated) was read as CDK5 p35 inh 0.6, GSIS activator 0.5, STK33 kinase inh 0.7, Env fusion inh 73.3*, GSK3A inh -8.5 and GSK3B inh -3.1.
Screening C[C@@H]1CN([C@H](C)CO)C(=O)c2cc(/C=C/c3ccccc3)cnc2O[C@H]1CN(C)C returned GSIS activator -10.7 and Env fusion inh -65.7[16.7 µM].
`CN(C)CCCN(C(=O)COc1ccc(Cl)cc1)c1nc2ccc(F)cc2s1` gave CDK5 p35 inh -0.7, GSIS activator -26.6, STK33 kinase inh 0.7, Env fusion inh -2.4, GSK3A inh 1.2 and GSK3B inh -3.2.
Screening COc1ccc(CN2CCNC(=O)C2CC(=O)NCCc2nc(C)c3c(n2)CCC3)cc1C (configuration not stated) returned CDK5 p35 inh -0.1, GSIS activator -4.0, STK33 kinase inh -0.7, Env fusion inh 9.5, GSK3A inh -1.1 and GSK3B inh 0.2.
Nc1nc2nc(-c3cccs3)cc(C(F)(F)F)n2n1 was read as CDK5 p35 inh 0.0, GSIS activator 22.0, STK33 kinase inh -2.1, Env fusion inh -8.6, GSK3A inh -2.3 and GSK3B inh 2.2.
For C[C@@H]1CN([C@@H](C)CO)C(=O)c2c(c3ccccc3n2C)-c2ccccc2CO[C@@H]1CN(C)S(=O)(=O)c1ccc(C#N)cc1 the results were GSIS activator 7.1.
`COCC(=O)Nc1ccc2c(c1)C(=O)N(C)[C@H]1CC[C@H](CC(=O)OC)O[C@H]1CO2` gave GSIS activator 2.5 and Env fusion inh -15.1[16.7 µM].
`COc1ccc(NC(=O)CSc2ccc(-c3ccco3)nn2)cc1OC` gave CDK5 p35 inh 0.8, GSIS activator 40.8*, STK33 kinase inh -1.4, Env fusion inh 7.1, GSK3A inh -0.2 and GSK3B inh -12.4.
`CC(NNC(=S)N1CCCCCC1)c1ccc2ccccc2n1` (configuration not stated) gave GSIS activator -9.9 and Env fusion inh 68.8*.
COC(=O)c1ccccc1NC(=O)c1nc(S(=O)(=O)Cc2ccccc2)ncc1Cl was read as CDK5 p35 inh -1.0, GSIS activator 21.3, STK33 kinase inh -1.7, Env fusion inh 0.9, GSK3A inh 0.8 and GSK3B inh 0.7.
For CCOc1cc(CNS(=O)(=O)c2cn(C)cn2)cc(OCC)c1OCC the results were CDK5 p35 inh -2.7, GSIS activator -1.8, STK33 kinase inh 5.2, Env fusion inh 11.4, GSK3A inh -2.4 and GSK3B inh -4.2.
For CC(C)CCC(O)(CCC(C)C)C(=O)NN1CCCCC1 the results were CDK5 p35 inh -0.7, GSIS activator 49.3*, STK33 kinase inh -1.4, Env fusion inh -6.2, GSK3A inh 2.9 and GSK3B inh -23.6.

Compound activity: PubChem, Broad Institute
